Data: ChEMBL document CHEMBL4359813, “Synthesis and antimycobacterial activity of imidazo[1,2-b][1,2,4,5]tetrazines” (2019)
Calls of active or inactive are those of the source. The rule behind the calls is not given here.

Legend:
Type in all cases: functional, organism-based
[1] = tested on: Mycolicibacterium smegmatis; assay: Antimycobacterial activity against Mycobacterium smegmatis atR2 assessed as decrease in drug resistance development at 15 ug/disc after 2 to 3 days by paper disc method
Summary of the method: (§1)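 Mutant M. smegmatis strains were grown in Middlebrook 7H9/OADC/Tween/glycerol to OD600 1.2. Cultures were diluted 1:9:10 (culture:water:M290) and overlaid on M290 agar. Commercial or impregnated paper discs were applied and plates incubated 2–3 days at 37 °C. Inhibition halos were measured to 1 mm, run in triplicate, mean ± SD.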

[2] = tested on: Mycolicibacterium smegmatis; assay: Antimycobacterial activity against Mycobacterium smegmatis atR11 assessed as decrease in drug resistance development at 15 ug/disc after 2 to 3 days by paper disc method; summary of the method: as §1
[3] = tested on: Mycolicibacterium smegmatis; assay: Antimycobacterial activity against Mycobacterium smegmatis atR8 assessed as decrease in drug resistance development at 15 ug/disc after 2 to 3 days by paper disc method
Summary of the method: (§2)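 Drug-resistant M. smegmatis mc2 155 mutants, isolated on M290 agar with 3.5-4× MIC of compound and resistance re-confirmed, grown in Middlebrook 7H9 (OADC, 0.1% Tween-80, 0.4% glycerol) to OD600 1.2. Diluted 1:9:10 culture:water:M290 and poured as top layer on M290 agar. Impregnated paper discs applied; 37 °C for 2–3 days. Halos measured to nearest 1 mm; triplicates, mean ± SD versus control strain.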

[4] = tested on: Mycolicibacterium smegmatis; assay: Antimycobacterial activity against Mycobacterium smegmatis atR1 assessed as decrease in drug resistance development at 15 ug/disc after 2 to 3 days by paper disc method; summary of the method: as §1
[5] = tested on: Mycolicibacterium smegmatis; assay: Antimycobacterial activity against Mycobacterium smegmatis atR14 assessed as decrease in drug resistance development at 15 ug/disc after 2 to 3 days by paper disc method; summary of the method: as §1
[6] = tested on: Mycolicibacterium smegmatis; assay: Antimycobacterial activity against Mycobacterium smegmatis atR9 assessed as decrease in drug resistance development at 15 ug/disc after 2 to 3 days by paper disc method; summary of the method: as §2
[7] = tested on: Mycolicibacterium smegmatis; assay: Antimycobacterial activity against Mycobacterium smegmatis atR14 assessed as decrease in drug resistance development at 100 ug/disc after 2 to 3 days by paper disc method; summary of the method: as §1
[8] = tested on: Mycolicibacterium smegmatis; assay: Antimycobacterial activity against Mycobacterium smegmatis atR11 assessed as decrease in drug resistance development at 100 ug/disc after 2 to 3 days by paper disc method; summary of the method: as §1
[9] = tested on: Mycolicibacterium smegmatis; assay: Antimycobacterial activity against Mycobacterium smegmatis atR37 assessed as decrease in drug resistance development at 100 ug/disc after 2 to 3 days by paper disc method; summary of the method: as §2
[10] = tested on: Mycolicibacterium smegmatis; assay: Antimycobacterial activity against Mycobacterium smegmatis atR2 assessed as decrease in drug resistance development at 100 ug/disc after 2 to 3 days by paper disc method; summary of the method: as §1
[11] = tested on: Mycolicibacterium smegmatis; assay: Antimycobacterial activity against Mycobacterium smegmatis atR8 assessed as decrease in drug resistance development at 100 ug/disc after 2 to 3 days by paper disc method; summary of the method: as §2
[12] = tested on: Mycolicibacterium smegmatis; assay: Antimycobacterial activity against Mycobacterium smegmatis atR10 assessed as decrease in drug resistance development at 100 ug/disc after 2 to 3 days by paper disc method; summary of the method: as §1
[13] = tested on: Mycolicibacterium smegmatis; assay: Antimycobacterial activity against Mycobacterium smegmatis atR40 assessed as decrease in drug resistance development at 100 ug/disc after 2 to 3 days by paper disc method; summary of the method: as §2
[14] = tested on: Mycolicibacterium smegmatis; assay: Antimycobacterial activity against Mycobacterium smegmatis atR1 assessed as decrease in drug resistance development at 100 ug/disc after 2 to 3 days by paper disc method; summary of the method: as §1

| SMILES | Activity [1] | Activity [2] | Activity [3] | Activity [4] | Activity [5] | Activity [6] | Activity [7] | Activity [8] | Activity [9] | Activity [10] | Activity [11] | Activity [12] | Activity [13] | Activity [14] |
| --- | --- | --- | --- | --- | --- | --- | --- | --- | --- | --- | --- | --- | --- | --- |
| CC[C@H]1OC(=O)[C@H](C)[C@@H](O[C@H]2C[C@@](C)(OC)[C@@H](O)[C@H](C)O2)[C@H](C)[C@@H](O[C@@H]2O[C@H](C)C[C@H](N(C)C)[C@H]2O)[C@](C)(O)C[C@@H](C)C(=O)[C@H](C)[C@@H](O)[C@]1(C)O | inactive | inactive | inactive | inactive | inactive | inactive |  |  |  |  |  |  |  |  |
| CO[C@H]1/C=C/O[C@@]2(C)Oc3c(C)c(O)c4c(O)c(c(/C=N/N5CCN(C)CC5)c(O)c4c3C2=O)NC(=O)/C(C)=C\C=C\[C@H](C)[C@H](O)[C@@H](C)[C@@H](O)[C@@H](C)[C@H](OC(C)=O)[C@@H]1C |  |  |  |  |  |  | inactive | inactive | Active | inactive | inactive | inactive | Active | inactive |
